# STEP block: blocks human striatal-enriched tyrosine phosphatase; inhibition, % at 20 µM; P54829; AID 588621; actives 0.25% (n = 360,000); recombinant STEP, OMFP fluorogenic substrate, fluorescence;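 active = inhibition at 20 µM, scaled per plate between control wells, above about 37%, limit read from the data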
#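 System: STEP (striatal-enriched tyrosine phosphatase) enzyme, cell-free; medium: Bis-Tris pH 6.0 buffer with DTT, detergent; dosing: 20 µM, 1% DMSO; times: reaction 20 min, ambient temperature; detection: fluorescence, 480/540 nm; read-out basis: normalized % inhibition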
# LMPTP inh: blocks human LMPTP phosphatase; P24666; inhibition, % at 20 µM; AID 651560; recombinant LMPTP-A, OMFP fluorogenic substrate, fluorescence intensity; actives 0.22% (n = 360,000);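 active = compounds that cut the enzyme signal by at least half of the control window in the single-dose screen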
#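 Test system – LMPTP-A enzyme · Amount – LMPTP-A at 0.625 nM final in the reaction · Buffer or medium – Bis-Tris pH 6.0, DTT, detergent · Reagent – OMFP 400 µM · Doses – single 20 µM dose · Schedule – reaction 50 min, room temperature, dark · Detection – fluorescence intensity of OMFP turnover product · Evaluation – percent inhibition versus substrate-only and uninhibited controls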
# SUMO1-SIM PPI: SUMO1-SIM interaction modulation; SUMO1 binding to a labelled peptide, TR-FRET, 1 h; inhibition, % at 20 µM; actives 0.33% (n = 360,000); P63165; AID 602429; in the data active = inhibition above about 37%
# DNMT1 inh: inhibitors of human DNMT1. P26358. DNMT1 molecular beacon, Hinp1I cleavage, fluorescence. inhibition (reported as % activation of signal), % at 10 µM. actives 0.83% (n = 360,000). AID 588458; in the data active = inhibition above about 50%
# Target sequence (P26358 504-1616 limits assumed): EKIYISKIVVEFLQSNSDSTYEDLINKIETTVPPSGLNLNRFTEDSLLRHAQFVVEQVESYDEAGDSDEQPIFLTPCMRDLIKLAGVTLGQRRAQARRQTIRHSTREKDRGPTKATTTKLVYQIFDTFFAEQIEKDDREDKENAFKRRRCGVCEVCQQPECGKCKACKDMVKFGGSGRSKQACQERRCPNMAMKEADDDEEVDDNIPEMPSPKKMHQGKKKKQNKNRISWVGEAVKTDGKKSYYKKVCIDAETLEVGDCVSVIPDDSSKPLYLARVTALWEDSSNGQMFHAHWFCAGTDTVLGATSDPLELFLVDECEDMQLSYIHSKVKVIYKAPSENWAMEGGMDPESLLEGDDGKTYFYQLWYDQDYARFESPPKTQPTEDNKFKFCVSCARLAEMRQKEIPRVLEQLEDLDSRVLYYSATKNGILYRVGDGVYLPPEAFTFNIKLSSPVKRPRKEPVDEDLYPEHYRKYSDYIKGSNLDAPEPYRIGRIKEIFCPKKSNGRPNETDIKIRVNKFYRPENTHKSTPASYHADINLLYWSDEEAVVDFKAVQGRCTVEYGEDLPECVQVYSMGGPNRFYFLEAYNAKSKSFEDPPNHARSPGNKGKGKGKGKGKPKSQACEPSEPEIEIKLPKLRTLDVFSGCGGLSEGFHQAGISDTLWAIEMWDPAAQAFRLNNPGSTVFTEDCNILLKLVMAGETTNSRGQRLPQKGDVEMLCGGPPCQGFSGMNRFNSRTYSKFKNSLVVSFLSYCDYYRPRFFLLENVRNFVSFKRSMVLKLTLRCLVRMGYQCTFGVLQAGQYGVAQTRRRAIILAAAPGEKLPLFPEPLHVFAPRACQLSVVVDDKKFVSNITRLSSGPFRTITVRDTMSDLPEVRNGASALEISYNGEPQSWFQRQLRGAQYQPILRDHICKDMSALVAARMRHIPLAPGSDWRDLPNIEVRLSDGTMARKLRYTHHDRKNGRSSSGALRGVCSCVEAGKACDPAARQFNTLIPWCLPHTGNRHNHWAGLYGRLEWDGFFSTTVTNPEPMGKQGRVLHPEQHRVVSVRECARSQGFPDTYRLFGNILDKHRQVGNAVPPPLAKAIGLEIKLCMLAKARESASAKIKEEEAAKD
# Scp-1 inhibitor: inhibitors of human Scp-1 phosphatase; Q9GZU7; AID 493091; actives 0.88% (n = 340,000); inhibition, % at 20 µM; Recombinant Scp1, phosphopeptide, malachite green phosphate absorbance;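 active = inhibition above about 50% at 20 µM, limit read from the data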
#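 Test system: SCP-1 phosphatase catalytic domain, residues 76-261; measured by: colorimetric phosphate reagent with accelerator and stabiliser, absorbance at 630 nm; timing: enzyme reaction 45 min at room temperature, colour 5 min, stabilisation 30 min; also added: Phosphorylated 17-residue peptide substrate; compound dosing: one concentration, 20 µM, with 1.0% DMSO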
# Scp1 confirm: confirmation of human Scp-1 phosphatase inhibitors; inhibition, % at 20 µM; actives 61% (n = 2,500); recombinant SCP-1 catalytic domain, phosphate release, malachite green absorbance; shares compounds with Scp-1 inhibitor;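 active = inhibition of at least 30% at 20 µM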
# Scp-1 MG ctr: counter-screen for Scp-1 inhibitors: colorimetric interference | 2,500 tested, under 10 active | apparent inhibition (interference), % at 20 µM | shares compounds with Scp-1 inhibitor | Colorimetric interference counterscreen, malachite green absorbance 630 nm | AID 540313;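 active = inhibition of at least 30% at 20 µM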;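 also: compounds added after enzyme reaction finished so only phosphate colour detection is probed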
# Scp1 DSF: binds human Scp-1, shifting its melting temperature; thermal shift relative to vanadate control, % at 40 µM; actives 25% (n = 1,500); AID 540329; shares compounds with Scp-1 inhibitor; Recombinant SCP1, Sypro Orange thermal shift Tm;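 active = substances whose mean melting-temperature shift, as a percentage of the reference inhibitor's shift, reaches about 5.3%, limit read from the data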
# DNMT1 interf DR: shows spectral interference in the DNMT1 beacon assay; shares compounds with DNMT1 inh; molecular beacon fluorescence, spectral interference counter-screen; IC50, µM; 200 tested, under 10 active; AID 602382
# DNMT1 confirm: confirmation of human DNMT1 inhibitors. shares compounds with DNMT1 inh. DNMT1 molecular beacon HinP1I cleavage, fluorescence. inhibition, % at 10 µM. actives 8% (n = 2,300). AID 602385;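 active = average inhibition of at least 30% in the single-concentration confirmation test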
# Beacon interf: beacon fluorescence artifact counter-screen. shares compounds with DNMT1 inh. DNMT1 molecular beacon spectral interference counterscreen, fluorescence 485/520. activation (fluorescence interference), % at 10 µM. actives 1% (n = 2,300). AID 602387;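 active = activation of at least 30% at 10 µM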;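 also: DNMT1 catalytic domain with a HinP1I cleavage step and a FAM/dabcyl DNA beacon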
# STEP inh conf: confirmation of human STEP phosphatase inhibitors. recombinant STEP, OMFP fluorogenic substrate, fluorescence. AID 623866. inhibition, % at 20 µM. actives 32% (n = 520). shares compounds with STEP block
# Hits are given with their value; 0 = inactive; - = no result given. The list is not random: actives were taken first. Their share in the collection is about 1.8%. Unless noted, no rule for the calls is given here.
SMILES,STEP block,LMPTP inh,SUMO1-SIM PPI,DNMT1 inh,Scp-1 inhibitor,DNMT1 confirm,Beacon interf,others
CCOc1ccc(N=C2NC(=O)S/C2=C\c2ccc(OC)cc2)cc1,0,0,0,64,61,0,0,Scp1 confirm=78;Scp-1 MG ctr=0;Scp1 DSF=0
O=C(C(Cl)Cl)N1c2ccccc2OCC1c1ccccc1 (configuration not stated),0,0,0,0,0,-,-,
COc1ccccc1/C=C/C(=O)N1CCN(S(=O)(=O)c2cc(C)ccc2C)CC1,0,0,0,0,0,-,-,
O=C(N/N=C/c1ccccc1F)c1cc2c(ccc3ccccc32)o1,97,0,0,82,103,0,0,Scp1 confirm=67;Scp-1 MG ctr=0;Scp1 DSF=0;STEP inh conf=0
COc1cc(NC(C)=O)ccc1-c1cc2ccccc2oc1=O,0,0,0,0,0,-,-,
O=c1c(Cl)c(N/N=C/c2ccc(Br)cc2)cnn1-c1ccccc1,0,52,0,90,59,0,0,Scp1 confirm=61;Scp-1 MG ctr=0;Scp1 DSF=0
O=C(CCS(=O)(=O)c1ccc(Br)cc1)Nc1ccc(Cl)cc1F,0,0,0,0,0,-,-,
Cc1csc2ncc(C(=O)NCc3ccccn3)c(=O)n12,98.3,0,0,0,0,-,-,STEP inh conf=0
O=C(O)c1ccc([N+](=O)[O-])c2c1C(=O)c1ccccc1C2=O,0,0,0,0,0,-,-,
COCOc1cccc(CN2CCC2(C)C(=O)Nc2ccc(C)c(O)c2)c1 (configuration not stated),0,0,0,0,-,-,-,
O=C(NNC(=O)c1cc2cc3ccccc3nc2s1)c1cccc(C(F)(F)F)c1,0,0,0,51,75,0,0,Scp1 confirm=71;Scp-1 MG ctr=0;Scp1 DSF=0
O=C(O)c1cccc(-n2cccc2/C=C2/NC(=O)N(c3cccc(Cl)c3)C2=O)c1,0,0,0,97,85,0,0,Scp1 confirm=64;Scp-1 MG ctr=0;Scp1 DSF=0
Cc1nc2ccccc2n1CC(=O)NN,0,0,0,74,0,0,0,
O=C(C[n+]1ccccc1)Nc1ccc(Cl)c([N+](=O)[O-])c1,0,0,0,0,0,-,-,
O=C(CSc1nnc(COc2ccccc2Cl)o1)NC(=O)NCc1ccco1,0,0,0,72,76,0,0,Scp1 confirm=44;Scp-1 MG ctr=0;Scp1 DSF=0
C=CCc1cccc(CNn2cnnc2)c1O,0,0,0,0,0,-,-,
COc1ccc(C#Cc2ccc3c(c2)O[C@H](CN(C)S(=O)(=O)c2ccccc2F)[C@H](C)CN([C@H](C)CO)S3(=O)=O)cc1,0,0,0,0,-,-,-,
CCN(c1ccccc1)S(=O)(=O)c1cc(C(=O)O)ccc1C,95,60,0,85,56,0,0,Scp1 confirm=46;Scp-1 MG ctr=0;Scp1 DSF=0;STEP inh conf=0
COc1ccc(S(=O)(=O)N2CCN(C(=O)c3cc4c(s3)CCC4)CC2)cc1,0,57,0,100,84,40,0,Scp1 confirm=68;Scp-1 MG ctr=0;Scp1 DSF=0;DNMT1 interf DR=0
Cc1cc(C)n(S(=O)(=O)c2ccccc2[N+](=O)[O-])n1,0,0,0,0,0,-,-,
COC(=O)c1ccc(N2CCS(=O)(=O)CC2)cc1,0,0,0,59,0,0,0,
CCCCC(=O)N(C)c1c(CC)nc2c(OCC(=O)C(C)(C)C)cccn12,0,0,0,0,-,-,-,
Cc1ccc(C)c(OCCn2nnc3ccccc32)c1,0,0,0,0,0,-,-,
CC1=NN(c2ccccc2)C(=O)C1/C=C1\NC(=S)NC1=O (configuration not stated),0,0,0,90.5,0,37.6,0,DNMT1 interf DR=0
O=C(O)c1cc(S(=O)(=O)NCCN2CCNC2=O)ccc1O,0,0,0,0,0,-,-,
SMILES,STEP block,LMPTP inh,SUMO1-SIM PPI,DNMT1 inh,Scp-1 inhibitor,DNMT1 confirm,Beacon interf,others
O=C(Nc1ccc(O)cc1)c1ccc2c(c1)C(=O)N(Cc1ccco1)C2=O,0,0,0,0,0,-,-,
NC(=O)CSc1nc2cc(S(=O)(=O)N3CCOCC3)ccc2o1,56.2,0,0,0,0,-,-,STEP inh conf=0
CN(C)/C=C/C=C1C(=O)CCCC1=O,0,0,0,55,58,0,0,Scp1 confirm=49;Scp-1 MG ctr=0;Scp1 DSF=0
N#C/C(=C\c1ccc(OC(=O)c2ccc(Br)s2)cc1)c1nc2ccccc2[nH]1,56.6,0,0,81.6,100.8,0,0,Scp1 confirm=51.9;Scp-1 MG ctr=0;Scp1 DSF=5.5;STEP inh conf=0
N#C/C(=C\c1ccc(OC(=O)c2ccc(Cl)s2)cc1)c1nc2ccccc2[nH]1,71.4,0,0,82.8,98.6,0,0,Scp1 confirm=74.0;Scp-1 MG ctr=0;Scp1 DSF=0;STEP inh conf=24.8
COC(=O)c1ccc(C(=O)Nc2ccc3c(c2)C(=O)NC3=O)cc1,94,0,95,0,75,-,-,Scp1 confirm=47;Scp-1 MG ctr=0;Scp1 DSF=6.0;STEP inh conf=0
O=C(NC1CCCC1)C(c1ccc(F)cc1)N(C(=O)c1csnn1)C1CC1 (configuration not stated),0,0,0,0,0,-,-,
O=C(O)C1C2C=CC(CC2)C1C(=O)O (configuration not stated),0,0,0,77.0,102.2,0,0,Scp1 confirm=71.8;Scp-1 MG ctr=0;Scp1 DSF=0
Nc1nc(SCc2ccc(Cl)cc2Cl)nc2nc3c(cc12)CCCC3,0,0,0,90,97,0,0,Scp1 confirm=76;Scp-1 MG ctr=0;Scp1 DSF=0
O=C(Cn1cnc2c(nnn2-c2ccccc2)c1=O)NCc1ccc(F)cc1,77,0,0,0,101,-,-,Scp1 confirm=96;Scp-1 MG ctr=0;Scp1 DSF=0;STEP inh conf=0
O=C(COC(=O)c1ccc(Cl)c(S(=O)(=O)N2CCCC2)c1)NCc1cccs1,0,0,0,0,0,-,-,
Cc1ccc(C(=O)N2CCN(C)CC2)cc1S(=O)(=O)N1CCCCCC1,0,0,0,0,0,-,-,

# High-throughput results from PubChem.
